The nature of the data set: Toxicity liver stage against HepG2, at 10uM. In kind it is cell-based. Set-up: test concentration 10 uM, cell line HepG2-A16-CD81EGFP. Conditions: human, HepG2-A16-CD81EGFP cells; read-out: INHIBITION
The method in brief: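 Uninfected HepG2-A16-CD81EGFP cells, 3 × 10^3 per well, 1536-well, plated on prespotted compound at 10 μM final, parasite-free screening media added to match infected plates; puromycin 10 μM positive, DMSO 0.5% negative; run in parallel with 48 h PbLuc assay at 37 °C, 5% CO2; viability by CellTiter-Glo luminescence, normalized to controls.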

Consider `Cc1cc(C)n(C2CCCN(C(=O)CCc3nccs3)C2)n1` (configuration not stated), for which the cytotoxicity at 10 µM is -28.1%.
Then `CCS(=O)(=O)N1CCC2(CC1)CCn1c(-c3cnn(C)c3)cnc12`, with -138%; and `Cc1cccc(Nc2nccnc2C2CCCN2CC(N)=O)n1` (configuration not stated), with -4.16%; and `Cn1cc(N2CC3(CCN(CC4CC4)C3)CC2=O)cn1` (configuration not stated), with 1.84%.
Regarding `O=C(CCN1CCCC1c1ccccn1)N1CCc2ccccc2C1` (configuration not stated), the cytotoxicity at 10 µM was determined as 2.87%.
On to `Cc1ncsc1CCN(C)Cc1cc2n(n1)CCN(S(C)(=O)=O)C2`, for which the cytotoxicity at 10 µM is -12.8%.
Then `Cn1cnc2c1CCN(CCS(=O)(=O)c1ccccc1)C2`, with -3.32%; and `Cc1ccc(C(CNCc2cnn(C(C)C)c2)N2CCOCC2)s1` (configuration not stated), with -21.3%.
Next, `COc1ccc2nc(C[C@@H]3C[C@@H](C(C)C)[C@H](CN)C=C3C)[nH]c2n1`: 3.38%.
`CN(C)C(=O)CNC(=O)c1ccc(Cl)cc1F`: the cytotoxicity at 10 µM is -7.04%.
In the case of `CN1CC(c2ccccc2)CC2(CCN(C(=O)c3cccnn3)CC2)C1` (configuration not stated), the cytotoxicity at 10 µM was -8.92%.
Then `COCCN(C)C(=O)c1nc2c(s1)CCCN2S(C)(=O)=O`, with -143%.
Turning to `CC(C)(C)c1ccc2c(c1)CCN2C(=O)c1ccc(=O)[nH]n1`, the cytotoxicity at 10 µM was 2.87%.
Consider `Cc1nnc(SC2CCN(c3sccc3C#N)C2=O)[nH]1` (configuration not stated), for which the cytotoxicity at 10 µM worked out at 7.25%.
Next, `CC(c1cccc(-c2ccc(C(=O)O)cc2Cl)c1)N(C)C` (configuration not stated): -2.25%.
`Cc1ccc(N2CC3(COCCN(Cc4cnn(C)c4)C3)OCC2=O)s1` (configuration not stated): the cytotoxicity at 10 µM is -5.18%.
Next, `Cc1nc(SCC(=O)Nc2ccc(C(N)=O)cc2)c(C#N)c(C)c1C`: -5.28%; `c1cnn(C[C@@H]2C[C@@H]3CN(CC4CC4)CC[C@@H]3N2c2nccs2)c1`: 9.1%; `O=C(Nc1cc(-c2ccncc2)no1)C1CC1`: -4.18%.
Then `O=C1CCCN1C1CCCN(CCOc2ccc(F)cc2)C1` (configuration not stated), with 7.62%; and `O=C(CCNc1ncccn1)NCCc1ccc(Cl)s1`, with -3.91%.
On to `Cc1cccc(CN2C(=O)C[C@H]3[C@@H]2CCN3Cc2ccc(F)cc2)n1`, for which the cytotoxicity at 10 µM worked out at 2.2%.
For `Cc1csc(C2(NC(=O)CCc3ccncc3)CCCC2)n1`, the cytotoxicity at 10 µM is -12.1%.
In the case of `COc1ccc(CN2C[C@@H]3OCCN(C)[C@@H]3C2)cc1`, the cytotoxicity at 10 µM is -74.8%.
In the case of `Cc1cc(C)nc(N2CCN(Cc3cc4n(n3)CCNC4)CC2)n1`, the cytotoxicity at 10 µM was -8.46%.
Next, `CS(=O)(=O)N1CCCCC1CCc1ccc(O)cc1` (configuration not stated): -0.311%; `CCn1ncc2c1CCCC2NCc1cc(Cl)c(OC)c(OC)c1` (configuration not stated): 24.4%; `CN1CCN2C[C@@H](CO)[C@H](c3ccccc3)[C@H]2C1`: 8.78%.
With `Cn1cnc(S(=O)(=O)N2CCCC2c2cnccn2)c1` (configuration not stated), the cytotoxicity at 10 µM is -28.4%.
For `Cc1nc(Nc2nnc(C)s2)cc(C2CCCN2C2CCCC2)n1` (configuration not stated), the cytotoxicity at 10 µM was -16.7%.
Then `O=C(c1ccccc1N1CCOCC1)N1CCCC1Cn1cccn1` (configuration not stated), with -7.44%.
Turning to `CCN(Cc1cc(F)c(OC)c(Cl)c1)Cc1noc(CC(C)C)n1`, the cytotoxicity at 10 µM was -2.84%.
Then `NC(=O)C(NCc1nn(-c2ccccc2)c2c1CCC2)c1ccccc1` (configuration not stated), with -5.86%; and `CN(Cc1cccc(-n2cccn2)c1)C(=O)c1cccc(N(C)C)c1`, with -0.809%.
Turning to `Cc1cc(C2CCCN(CCCS(N)(=O)=O)C2)n[nH]1` (configuration not stated), the cytotoxicity at 10 µM is -20.1%.
Then `Cc1ncnc(N2CCN(C(=O)C3CC4(CCNCC4)CN3)CC2)c1C` (configuration not stated), with -14.7%; and `CCC1(C(=O)O)CCCN(C(=O)c2ccc(O)c(Cl)c2)C1` (configuration not stated), with -8.87%.
Then `O=C(c1cccs1)N1CC[C@@H](N2CCOCC2)[C@@H]1Cc1ccccc1`, with -81.6%; and `CSc1c(CC(=O)O)n(C)c2ccccc12`, with 3.79%; and `Cc1cc(N2CCCC2c2nnc3n2CCCCC3)nc(N)n1` (configuration not stated), with -10.1%.
Next, `COc1cccc(N2CCN(C(=O)CO)CC2=O)c1`: 0.995%; `CC(C)N1CC[C@@H]2[C@H](COCC3CC3)CN(C)C(=O)[C@@H]2CC1`: 6.8%.
As to `O=C(Cc1c[nH]c(=O)[nH]c1=O)N1CCCCC1CCc1ccccc1` (configuration not stated), the cytotoxicity at 10 µM was -9.05%.
Next, `Cc1cccn2cc(CNCc3cccc4c3OCCCO4)nc12`: 15.5%; `COCc1ccc(CN[C@H]2C[C@@H](Cc3cc(CCO)on3)C2(C)C)o1`: -1.68%; `c1cncc(-c2nnn3c2COCC(CNC2CCOCC2)C3)c1` (configuration not stated): -77%.
For `c1csc(CN2CCC3(CC2)CCN(CC2CCOCC2)C3)n1`, the cytotoxicity at 10 µM is 3.83%.
Next, `Cc1nccn1-c1ccc(N2CCC(N[C@H](C)C(C)C)CC2)cc1`: -6.39%; `O=C(c1cc(Cl)ccc1OC1CCN(C2CCCC2)CC1)N1CCCO1`: -2.54%; `CCn1nnc2c1C(COC)CN(Cc1ccsc1)C2` (configuration not stated): 2.3%.
Turning to `O=C(NCC1CCOC1)c1csc(-c2ccco2)n1` (configuration not stated), the cytotoxicity at 10 µM is -6.49%.
Take `O=C(C1CCCCC1)N1CCC(n2nc(-c3ccco3)ccc2=O)CC1`: the cytotoxicity at 10 µM was -16.6%.
Then `c1ccc(N2CC[C@@H]3CN(Cc4ccncc4)CCO[C@@H]3C2)cc1`, with 9.49%; and `CCc1nc(CN2CCN(C(=O)C3(C#N)CCCCC3)CC2)cs1`, with -3.6%; and `CCn1ccnc1CN1CCN(Cc2cccc(C#N)c2)CC1`, with -22.3%.
Regarding `COc1ccc(NC(=O)N(C)Cc2ccsc2)cn1`, the cytotoxicity at 10 µM was -2.36%.
As to `COCCOc1ccc(NC(=O)C2CCC2)cn1`, the cytotoxicity at 10 µM was -9.65%.
Next, `Cc1cc(CN2CCN(C(=O)c3ccc(=O)n(C)c3)CC2)no1`: -8.07%; `CN(C)C(=O)CN1CCC2(C1)CN(CC1CCOCC1)C2`: -9.91%; `O=C(O)[C@@H]1CN(C(=O)CCCc2ccc(F)cc2)C[C@H]1C1CC1`: 0.832%.
As to `O=C1NCCCCC1SCc1coc(-c2cccc(F)c2)n1` (configuration not stated), the cytotoxicity at 10 µM was 7%.
Take `Cc1cc(NCc2ccc(O)cc2)n2nc(C)cc2n1`: the cytotoxicity at 10 µM is -0.881%.
Take `Cc1cc(CN(C)C(=O)C2CCS(=O)(=O)C2)no1` (configuration not stated): the cytotoxicity at 10 µM stood at 0.746%.
Then `CCN(CC(=O)N(C)C)C(=O)c1nc(C)n(-c2ccccc2Cl)n1`, with 7.3%; and `Cn1nc(CNC(=O)CC#N)c2c1CN(CC1CC1)CC2`, with 7.4%.
Next, `Cn1cc(CN2CCC3(CC2)COC(COc2ccccn2)C3)cn1` (configuration not stated): 0.719%.
Next, `Cc1c(Cl)ccc2ccc(NC(CO)CO)nc12`: -7.78%; `O=C(NCCC(=O)N1CCCC1)c1ccc(SCc2cccnc2)cc1`: 8.95%; `CC(=O)N1CCC2(CCCN(C(=O)c3ccc(Cl)c(C(F)(F)F)c3)C2)C1` (configuration not stated): -81.8%.
Take `CCN1CC(COC(=O)c2cc(Br)ccc2F)CC1=O` (configuration not stated): the cytotoxicity at 10 µM turned out to be 5.09%.
Then `CN1C(=O)CO[C@H](c2ccc(NC(=O)c3cccc(F)c3)cc2)[C@H]1CO`, with 10%.
Next, `Cc1nc2ccc(-n3ncnc3[C@@H]3CCCN3S(C)(=O)=O)cc2s1`: -11.5%.
Then `CN(Cc1ccco1)[C@@H]1CN(C(=O)c2ccnnc2)C[C@@H]2CCCO[C@@H]21`, with -10.5%; and `CNC(=O)c1cnc2n1CCN(Cc1cccnc1OC)C2`, with 8.91%; and `CN(Cc1ccccc1)C(=O)CN1CCCC(Cn2cncn2)C1` (configuration not stated), with -11.8%.
Regarding `Cc1cc(CN(C)CC2CCCCC2)no1`, the cytotoxicity at 10 µM was determined as 13.2%.
Then `O=C1CCC2(CCN(Cc3nccs3)CC2)N1Cc1ccccc1`, with 1.54%; and `CCn1c(C)nnc1SCCNc1nc(C)nc2c1cnn2C`, with 7.9%; and `O=C(NCCc1cccc(O)c1)NC1CCN(c2ccccc2)C1=O` (configuration not stated), with 5.68%.
Next, `O=C(c1ccc(O)nc1)N1CCN(C(=O)c2ccc(F)cc2F)CC1`: -1.35%; `CCc1cnc(N2CC[C@H]3[C@@H]2CCC(=O)N3c2ccccc2)nc1`: -6.18%.
As to `COCCCNC(=O)COc1ccccc1C(F)(F)F`, the cytotoxicity at 10 µM was determined as 14.7%.
`Cc1cnn(CCNCc2ccc(C#N)cc2F)c1`: the cytotoxicity at 10 µM is -2.73%.
As for `Cc1ccc2nc(CN(C)Cc3ccc(C)o3)cc(=O)n2c1`, the cytotoxicity at 10 µM was -3.02%.
Next, `Cc1nn(C)c(C)c1CC(=O)N1CCC(Nc2cccnn2)CC1`: -8.8%.
Then `Cc1cc(C)c(CNC(=O)N2CCN(c3cnccn3)CC2)c(=O)[nH]1`, with -2.58%; and `OC[C@H]1CN(Cc2c(Cl)cncc2Cl)C[C@H]1CN1CCOCC1`, with -107%.
`F[C@@H]1CN(Cc2cccnc2)C[C@@H]1OCc1nc2ccccc2[nH]1`: the cytotoxicity at 10 µM was 5.22%.
Next, `O=C(NCCCOC1CCOC1)NC(C1CC1)C1CC1` (configuration not stated): -5.36%.
For the compound `COc1ccc(C(NC(=O)NCc2nnc3n2CCC3)C2CC2)cc1` (configuration not stated), the cytotoxicity at 10 µM came to 11.7%.
`COc1cccc(CCC(=O)Nc2c(C)nn(C)c2C)c1OC`: the cytotoxicity at 10 µM is 1.98%.
Next, `CC(C)c1ccc(OCCNC(=O)c2ccoc2)cc1`: -1.92%; `CN(C)CC1CN(Cc2coc(-c3ccc(Cl)cc3)n2)CCO1` (configuration not stated): 0.35%; `CC1CCN(CCNC(=O)Nc2ccc(F)cc2Cl)CC1`: 4.68%.
Then `COc1ccccc1C(O)Cn1cc(C(=O)NCc2ccco2)nn1` (configuration not stated), with -6.03%.
With `CCOc1cc(F)ccc1NC1CCN(CC(F)(F)F)C1=O` (configuration not stated), the cytotoxicity at 10 µM was -0.302%.
Then `CC(C)OCCCNC(=O)Nc1cccc2ncccc12`, with 2.96%.

The values are drawn from ChEMBL document CHEMBL4513216, “Probing the Open Global Health Chemical Diversity Library for Multistage-Active Starting Points for Next-Generation Antimalarials” (ACS Infect Dis, 2020).
